Results from different studies.

SMILES	assay	system	setting	endpoint	result
O=[N+]([O-])c1ccc(-c2ccc(O)cc2)c2cccnc12	–	male CD-1 mouse, plasma	oral, 5 mg/kg	Vd/F	157 L/kg
N#C[C@@]12C[C@@H]1[C@@H](n1cnc3c(N[C@@H](C4CCC4)C4CC4)nc(I)nc31)[C@H](O)[C@@H]2O	chemical stability	simulated intestinal fluid	2 h	compound remaining	97.8%
COc1ccc([C@@H](O)c2cc(-c3ncnc4cc(N5CCOCC5)ccc34)c(F)cc2Cl)nn1	–	human, plasma	oral, 400 mg, single dose, patients	half-life	3.51 h
Cc1c(C(=O)O)ccc2c3n(nc12)[C@@H]1[C@H](C3)N(CC2CC2)[C@@]2(C(=O)Nc3cc(Cl)ccc32)[C@H]1c1cccc(Cl)c1F	–	female mouse, plasma	intravenous	Vd	0.44 L/kg
NC(=S)NN=Cc1ncccc1N	–	human, plasma	oral, 100 mg	half-life	1.5 h
NS(=O)(=O)OC[C@@H]1C[C@@H](n2ccc3c(N[C@H]4CCc5ccccc54)ncnc32)C[C@@H]1O	–	human, plasma	intravenous, 35 mg/m², patients	half-life	5.1 h
Cn1cc(Nc2nc(N)nc(-c3cccc(-n4ccc5cc(C6CC6)cc(F)c5c4=O)c3CO)n2)cn1	–	human, plasma	oral, 300 mg, single dose, fasted, healthy volunteers	half-life	9.7 h
CNC(=O)n1ccc2cc(Oc3ccnc(NC(=O)c4ccc(C5CCN(CCO)CC5)cc4)c3)c(OCCOC)cc21	–	human, plasma	oral, 35 mg, single dose, healthy volunteers	half-life	21 h
CC(C)n1c(Nc2cccnc2)nc2cnc(Nc3ccc(N4CCN(C)CC4)cc3)nc21	–	male human, plasma	oral, 100 mg, single dose	half-life	35.4 h
Cc1ccc(C(=O)Nc2ccc(CN3CCN(C)CC3)c(C(F)(F)F)c2)cc1C#Cc1cnc2[nH]ncc2c1	–	human, plasma	oral, 20 mg, healthy volunteers	half-life	33.2 h
